Measured values: ChEMBL document CHEMBL1124845, “Synthesis and antiviral activity of some 7-[(2-hydroxyethoxy)methyl]pyrazolo[3,4-d]pyrimidine analogues of sangivamycin and toyocamycin” (J Med Chem, 1990)

Key:
[1] = (§1) Tested for cytotoxic activity against monkey kidney cells(BSC-1) cells.; type: functional, cell-based; conditions: Cercopithecidae
How it was run: (§2)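 Cytotoxicity was scored visually on uninfected HFF or BSC-1 cells within the plaque-reduction plates. Drug-induced cytopathology was graded 0 to 4+ at 35- and 60-fold magnification on the day of staining for plaque enumeration.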

Human betaherpesvirus 5 = assay: Tested for antiviral activity against human cytomegalovirus (HCMV) by means of plaque reduction assay.; type: functional, organism-based
How it was run: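 HFF monolayers (MEM(E), 10% FBS) were inoculated with about 50 PFU of a plaque-purified Towne strain HCMV isolate in 0.2 mL. Test compounds were included in the overlay medium and plaques counted. IC50 came from a linear regression of percent inhibition versus log concentration. Positive controls ran in all assays, with sets rejected if the control deviated >1.5 SD.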

HFF = assay: Tested for cytotoxic activity against human foreskin fibroblasts (HFF) cells.; type: functional, cell-based; how it was run: as §2
Human alphaherpesvirus 1 = assay: Tested for antiviral activity against herpes simplex virus-1(HSV-1) by means of plaque reduction assay.; type: functional, organism-based
How it was run: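 Monolayer BSC-1 cells (MEM with Earle's salts, 10% FBS) infected with about 100 PFU HSV-1 strain S-148 in 0.2 mL inoculum. Compounds were dissolved in the overlay medium and plaques counted. IC50 was taken from a linear regression of percent inhibition against log concentration. An acyclovir or ganciclovir positive control was run in every assay, and sets deviating >1.5 SD were rejected.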

[2] = Tested for cytotoxic activity against human neoplastic cell line(KB cells).; type: functional, cell-based
How it was run: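 KB cells were grown in MEM with Hank salts and 5% FBS. Inhibition of radioactive precursor incorporation into DNA, RNA and protein was measured. IC50s were obtained by regression of percent inhibition against log concentration, and the three values were averaged.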

BSC-1 = assay: as §1; type: functional, cell-based, Cercopithecidae; conditions: Chlorocebus aethiops; how it was run: as §2

Compound | IC50 [1] [µM] | IC50 (Human betaherpesvirus 5) [µM] | IC50 (HFF) [µM] | IC50 (Human alphaherpesvirus 1) [µM] | IC50 [2] [µM] | IC50 (BSC-1) [µM]
N#Cc1nn(COCCO)c2ncnc(N)c12 | > 100 | > 100 | > 100 | > 100 |  | 
COC(=N)c1nn(COCCO)c2ncnc(N)c12 | > 100 | > 100 | > 100 | > 100 |  | 
CC(=O)OCCOCn1nc(C#N)c2c(N)ncnc21 | > 100 | > 100 | > 100 | > 100 | 54 | 
Nc1nc2c(ncn2COC(CO)CO)c(=O)[nH]1 [GANCICLOVIR] | > 100 |  | > 100 |  | 1000 | 
Nc1nc2c(ncn2COCCO)c(=O)[nH]1 [ACYCLOVIR] | > 100 |  | > 100 |  | > 100 | 
NC(=O)c1nn(COCCO)c2ncnc(N)c12 | > 100 | > 100 | > 100 | > 100 | > 100 | 
N#Cc1nnc2nc[nH]c(N)c1-2 |  | 68 | > 100 | 16 |  | > 100
NC(=S)c1nn(COCCO)c2ncnc(N)c12 | 100 | 2.5 | 55 | 9 | 24 | 
